ChEMBL document CHEMBL3046103, “Antifungal synergistic effect of scopoletin, a hydroxycoumarin isolated from Melia azedarach L. fruits” (J Agric Food Chem, 2005)
One block for each compound: values may come before it.

What was measured:
Fusarium verticillioides [1] = assay: Antifungal activity against Fusarium verticillioides assessed as growth inhibition by broth microdilution method
Fusarium verticillioides [2] = assay: Antifungal activity against Fusarium verticillioides assessed as growth inhibition at 1 mg/mL by broth microdilution method; type: functional
Outline: (§1)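 F. verticillioides strain M-7075, a maize isolate, was kept as a monosporic culture on V8 juice medium. Four-day-old spores were suspended at 10^5 spores/mL in glucose-mineral salts medium. Compound in filter-sterilized DMSO (final ≤2-4%) was tested at 0.10–1.70 mg/mL, in duplicate, alongside DMSO and untreated controls. Germination relative to control mycelial growth (100%) was scored visually by inverted microscope. MIC was the lowest concentration giving complete inhibition, and IC50 came from probit analysis.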

Fusarium verticillioides [3] = assay: Antifungal activity against Fusarium verticillioides assessed as growth inhibition by broth microdilution method; type: functional, organism-based
Outline: as §1

Fusarium incarnatum [4] = assay: Antifungal activity against Fusarium incarnatum assessed as growth inhibition at 1 mg/mL by broth microdilution method; type: functional; settings: read-out: GI
Fusarium [5] = assay: Antifungal activity against Fusarium fusiformis assessed as growth inhibition by broth microdilution method; type: functional, organism-based
Fusarium [6] = assay: Antifungal activity against Fusarium fusiformis assessed as growth inhibition at 1 mg/mL by broth microdilution method; type: functional
Fusarium incarnatum [7] = assay: Antifungal activity against Fusarium incarnatum assessed as growth inhibition by broth microdilution method; type: functional, organism-based

MIC (Fusarium verticillioides [1]): 600 µg/mL
SMILES: COc1cc(C=O)ccc1O [VANILLIN]

MIC (Fusarium verticillioides [1]): 400 µg/mL
SMILES: COc1cc(/C=C/C=O)ccc1O [CONIFERYL ALDEHYDE]

MIC (Fusarium verticillioides [1]): 1000 µg/mL
SMILES: COc1cc(C2OCC3C(c4ccc(O)c(OC)c4)OCC23)ccc1O (racemic) [(+/-)-PINORESINOL]

MIC (Fusarium verticillioides [3]): 1500 µg/mL
SMILES: COc1cc2ccc(=O)oc2cc1O [SCOPOLETIN]
inhibition at 1000 µg/mL (Fusarium verticillioides [2]): 90%
IC50 (Fusarium verticillioides [3]): 730 µg/mL
inhibition of growth at 1000 µg/mL (Fusarium incarnatum [4]): 66.2%
IC50 (Fusarium [5]): 820 µg/mL
inhibition at 1000 µg/mL (Fusarium [6]): 51.8%
IC50 (Fusarium incarnatum [7]): 470 µg/mL
